Measured values published in ChEMBL document CHEMBL4196209, “Validation of Matrix Metalloproteinase-9 (MMP-9) as a Novel Target for Treatment of Diabetic Foot Ulcers in Humans and Discovery of a Potent and Selective Small-Molecule MMP-9 Inhibitor That Accelerates Healing” (J Med Chem, 2018).
pKi: −log10 of the molar value. Active and inactive are the calls of the source. No cut-off for these calls is given here.

Assays:
[1] = target: T1, Disintegrin and metalloproteinase domain-containing protein 9 (Homo sapiens) (UniProt Q13443); test: Inhibition of human recombinant ADAM9 at 100 uM using Mca-Pro-Leu-Ala-Gln-Ala-Val-Dpa-Arg-Ser-Ser-Ser-Arg-NH2 substrate
T1 sequence (whole entry): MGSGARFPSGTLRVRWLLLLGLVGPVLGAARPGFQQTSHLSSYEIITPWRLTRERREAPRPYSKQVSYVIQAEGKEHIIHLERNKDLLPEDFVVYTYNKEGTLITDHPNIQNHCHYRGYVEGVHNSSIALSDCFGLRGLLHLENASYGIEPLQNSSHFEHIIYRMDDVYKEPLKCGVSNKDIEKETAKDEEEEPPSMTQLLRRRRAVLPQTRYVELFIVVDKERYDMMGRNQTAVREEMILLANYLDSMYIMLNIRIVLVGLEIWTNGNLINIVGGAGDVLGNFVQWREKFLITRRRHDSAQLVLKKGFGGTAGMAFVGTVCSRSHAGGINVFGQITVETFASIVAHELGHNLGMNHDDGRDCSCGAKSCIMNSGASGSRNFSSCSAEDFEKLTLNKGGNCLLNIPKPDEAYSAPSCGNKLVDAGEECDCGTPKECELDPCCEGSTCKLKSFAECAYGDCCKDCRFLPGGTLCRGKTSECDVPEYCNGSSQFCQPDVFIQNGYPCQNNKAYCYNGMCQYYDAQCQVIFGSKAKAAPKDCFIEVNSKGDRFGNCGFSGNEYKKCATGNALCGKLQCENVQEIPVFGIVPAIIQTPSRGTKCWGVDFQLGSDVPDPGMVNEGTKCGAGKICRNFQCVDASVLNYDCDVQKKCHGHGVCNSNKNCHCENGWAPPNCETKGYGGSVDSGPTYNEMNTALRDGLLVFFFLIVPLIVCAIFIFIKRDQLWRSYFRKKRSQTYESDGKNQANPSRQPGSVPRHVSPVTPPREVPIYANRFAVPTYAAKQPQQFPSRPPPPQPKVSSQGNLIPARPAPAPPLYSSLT
Summary of the method: (§1)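 Fluorogenic continuous assay of recombinant enzymes; Mca-KPLGL-Dpa-AR-NH2 substrate for MMP-1, MMP-8, ADAM10; Mca-PLAQAV-Dpa-RSSSR-NH2 for ADAM9; MOCAc-PLGL-A2pr(Dnp)-AR-NH2 for MMP-2, MMP-9, MMP-14 with Km determined beforehand. Inhibitor stocks 10 mM in DMSO; duplicates, repeated three times; Ki for slow-binding inhibitors from koff/kon.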

[2] = target: T2, Matrilysin (Homo sapiens) (UniProt P09237); test: Inhibition of human recombinant MMP7 at 100 uM using MOCAc-Pro-Leu-Gly-Leu-A2pr(Dnp)-Ala-Arg-NH2 substrate
T2 sequence (whole entry): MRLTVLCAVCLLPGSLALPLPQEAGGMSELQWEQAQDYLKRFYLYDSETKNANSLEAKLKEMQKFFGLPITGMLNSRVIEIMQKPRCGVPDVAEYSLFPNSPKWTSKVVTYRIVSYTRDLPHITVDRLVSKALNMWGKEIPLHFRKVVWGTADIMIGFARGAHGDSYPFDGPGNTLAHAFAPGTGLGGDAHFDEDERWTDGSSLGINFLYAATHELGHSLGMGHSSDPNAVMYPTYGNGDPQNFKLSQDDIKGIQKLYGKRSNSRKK

[3] = system: Mus musculus; test: Induction of wound healing in db/db BKS.Cg-Dock7m+/+ Lepr db/J mouse model of full-thickness excision at 50 ug/wound/day for 14 days dosed topically 1 day after wound creation; type: functional, organism-based
Summary of the method: (§2)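 Female db/db mice (8 weeks, ~40 g) with 8 mm full-thickness dorsal excision wound, Tegaderm-covered; from day 1, 100 µL of 0.5 mg/mL aqueous solution (50 µg/wound/day) or water vehicle topically once daily for 14 days. Wounds measured days 0, 7, 10, 14; cryosections for H&E re-epithelialization and DQ-collagen in-situ zymography, n = 3/group/time point.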

[4] = system: Mus musculus; test: Induction of wound healing in db/db BKS.Cg-Dock7m+/+ Lepr db/J mouse model of full-thickness excision assessed as increase in re-epithelialization at 50 ug/wound/day for 14 days dosed topically 1 day after wound creation by H and E staining; type: functional, organism-based; summary of the method: as §2
[5] = target: T3, Disintegrin and metalloproteinase domain-containing protein 10 (Homo sapiens) (UniProt O14672); test: Inhibition of human recombinant ADAM10 at 100 uM using Mca-Lys-Pro-Leu-Gly-Leu-Dpa-Ala-Arg-NH2 substrate; summary of the method: as §1
T3 sequence (whole entry): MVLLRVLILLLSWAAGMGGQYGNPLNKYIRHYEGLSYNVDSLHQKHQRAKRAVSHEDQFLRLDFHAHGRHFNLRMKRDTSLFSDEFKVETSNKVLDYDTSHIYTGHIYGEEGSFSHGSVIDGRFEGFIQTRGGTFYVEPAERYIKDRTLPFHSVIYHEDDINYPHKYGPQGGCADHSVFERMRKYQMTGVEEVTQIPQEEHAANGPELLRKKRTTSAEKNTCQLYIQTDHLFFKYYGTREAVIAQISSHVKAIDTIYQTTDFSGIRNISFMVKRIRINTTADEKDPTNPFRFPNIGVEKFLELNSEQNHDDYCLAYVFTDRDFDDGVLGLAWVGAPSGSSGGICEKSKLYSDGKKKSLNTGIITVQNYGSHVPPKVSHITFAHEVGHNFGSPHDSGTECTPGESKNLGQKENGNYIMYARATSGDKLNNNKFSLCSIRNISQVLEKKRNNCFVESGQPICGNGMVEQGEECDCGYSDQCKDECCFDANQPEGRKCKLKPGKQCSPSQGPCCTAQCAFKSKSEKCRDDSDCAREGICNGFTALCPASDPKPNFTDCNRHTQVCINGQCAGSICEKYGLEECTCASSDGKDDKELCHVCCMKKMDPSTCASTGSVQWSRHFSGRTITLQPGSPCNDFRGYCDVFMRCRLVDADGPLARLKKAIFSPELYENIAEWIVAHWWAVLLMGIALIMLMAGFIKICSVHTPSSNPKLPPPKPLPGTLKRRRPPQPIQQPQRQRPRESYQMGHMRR

[6] = target: T4, Interstitial collagenase (Homo sapiens) (UniProt P03956); test: Inhibition of human recombinant MMP1 catalytic domain at 100 uM using Mca-Lys-Pro-Leu-Gly-Leu-Dpa-Ala-Arg-NH2 substrate; summary of the method: as §1
T4 sequence (whole entry): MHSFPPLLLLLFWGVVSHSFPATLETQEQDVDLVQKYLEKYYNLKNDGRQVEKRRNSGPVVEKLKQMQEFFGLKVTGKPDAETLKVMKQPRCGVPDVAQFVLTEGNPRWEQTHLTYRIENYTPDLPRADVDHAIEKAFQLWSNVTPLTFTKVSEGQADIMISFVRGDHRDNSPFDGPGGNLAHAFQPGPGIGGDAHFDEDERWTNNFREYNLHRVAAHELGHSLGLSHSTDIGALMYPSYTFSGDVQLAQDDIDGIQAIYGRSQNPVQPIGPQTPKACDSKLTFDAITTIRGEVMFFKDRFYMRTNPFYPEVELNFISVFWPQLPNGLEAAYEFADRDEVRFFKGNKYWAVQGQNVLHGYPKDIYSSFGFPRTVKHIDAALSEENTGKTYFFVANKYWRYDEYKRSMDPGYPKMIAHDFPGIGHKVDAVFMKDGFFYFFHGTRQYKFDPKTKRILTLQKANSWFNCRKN

[7] = target: Matrix metalloproteinase-14 (Homo sapiens, UniProt P50281); test: Slow binding inhibition of human recombinant MMP14 catalytic domain using MOCAc-Pro-Leu-Gly-Leu-A2pr(Dnp)-Ala-Arg-NH2 substrate; summary of the method: as §1
[8] = system: Mus musculus; test: Inhibition of MMP8 activity in db/db BKS.Cg-Dock7m+/+ Lepr db/J mouse model of full-thickness excision using DQ-collagen substrate at 50 ug/wound/day for 14 days dosed topically 1 day after wound creation by in-situ zymography; type: functional, organism-based; summary of the method: as §2
[9] = system: Mus musculus; test: Inhibition of MMP9 activity in db/db BKS.Cg-Dock7m+/+ Lepr db/J mouse model of full-thickness excision using DQ-gelatin substrate at 50 ug/wound/day for 14 days dosed topically 1 day after wound creation by in-situ zymography; type: functional, organism-based
[10] = target: 72 kDa type IV collagenase (Homo sapiens, UniProt P08253); test: Slow binding inhibition of human recombinant MMP2 using MOCAc-Pro-Leu-Gly-Leu-A2pr(Dnp)-Ala-Arg-NH2 substrate; summary of the method: as §1
[11] = target: Stromelysin-1 (Homo sapiens) (UniProt P08254); test: Inhibition of human recombinant MMP3 catalytic domain at 100 uM using MOCAc-Arg-Pro-Lys-Pro-Val-Glu-Nva-Trp-Arg-Lys(Dnp)-NH2 substrate
[12] = target: T4, Interstitial collagenase (Homo sapiens); test: Inhibition of human recombinant MMP1 catalytic domain using Mca-Lys-Pro-Leu-Gly-Leu-Dpa-Ala-Arg-NH2 substrate; summary of the method: as §1
[13] = AUC in C57BLKS/6J db/db mouse plasma at 2 mg/kg applied topically to wounds as single administration by UPLC-MRM analysis; type: ADME, organism-based; settings: topical or ocular
[14] = system: Mus musculus; test: Reduction in NFkappaB p65 protein levels generation in db/db BKS.Cg-Dock7m+/+ Lepr db/J mouse model of full-thickness excision at 50 ug/wound/day for 7 days dosed topically 1 day after wound creation by ELISA; type: functional, organism-based
[15] = in vivo; settings: C57BLKS/6J db/db, mouse, plasma, topical or ocular, 2 mg/kg
[16] = system: Mus musculus; test: Induction of wound healing in db/db BKS.Cg-Dock7m+/+ Lepr db/J mouse model of full-thickness excision at 50 ug/wound/day for 7 days dosed topically 1 day after wound creation; type: functional, organism-based; summary of the method: as §2
[17] = system: Mus musculus; test: Reduction in ROS generation in db/db BKS.Cg-Dock7m+/+ Lepr db/J mouse model of full-thickness excision at 50 ug/wound/day for 7 days dosed topically 1 day after wound creation by L-012 dye based assay; type: functional, organism-based
Summary of the method: (§3)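 Wounded db/db mice dosed topically with 50 µg/wound/day or water vehicle; on days 1, 2, 3 and 7 post-wounding, anaesthetised with 2% isoflurane, injected ip with 200 µL L-012 (5 mg/mL in PBS), and bioluminescence imaged immediately at 5-min intervals; n = 3/group/time point.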

[18] = system: Salmonella typhimurium; test: Mutagenicity in Salmonella typhimurium by Ames test; type: toxicity, organism-based; settings: salmonella enterica subsp. enterica serovar typhimurium
[19] = AUC in C57BLKS/6J db/db mouse plasma at 2 mg/kg, iv dosed as single administration by UPLC-MRM analysis; type: ADME, organism-based
[20] = system: Mus musculus; test: Reduction in NFkappaB p65 protein levels generation in db/db BKS.Cg-Dock7m+/+ Lepr db/J mouse model of full-thickness excision at 50 ug/wound/day for 1 day dosed topically 1 day after wound creation by ELISA; type: functional, organism-based
[21] = system: Mus musculus; test: Reduction in NFkappaB p65 protein levels generation in db/db BKS.Cg-Dock7m+/+ Lepr db/J mouse model of full-thickness excision assessed as p65 AUC level at 50 ug/wound/day for 7 days dosed topically 1 day after wound creation by ELISA (reference value: 834 +/- 121 ug/mg.day); type: functional, organism-based
[22] = system: Mus musculus; test: Reduction in NFkappaB p65 protein levels generation in db/db BKS.Cg-Dock7m+/+ Lepr db/J mouse model of full-thickness excision at 50 ug/wound/day for 2 days dosed topically 1 day after wound creation by ELISA; type: functional, organism-based
[23] = system: Mus musculus; test: Reduction in ROS generation in db/db BKS.Cg-Dock7m+/+ Lepr db/J mouse model of full-thickness excision at 50 ug/wound/day for 3 days dosed topically 1 day after wound creation by L-012 dye based assay; type: functional, organism-based; summary of the method: as §3

Stromelysin-1 (Homo sapiens), sequence (P08254 100-477 limits assumed): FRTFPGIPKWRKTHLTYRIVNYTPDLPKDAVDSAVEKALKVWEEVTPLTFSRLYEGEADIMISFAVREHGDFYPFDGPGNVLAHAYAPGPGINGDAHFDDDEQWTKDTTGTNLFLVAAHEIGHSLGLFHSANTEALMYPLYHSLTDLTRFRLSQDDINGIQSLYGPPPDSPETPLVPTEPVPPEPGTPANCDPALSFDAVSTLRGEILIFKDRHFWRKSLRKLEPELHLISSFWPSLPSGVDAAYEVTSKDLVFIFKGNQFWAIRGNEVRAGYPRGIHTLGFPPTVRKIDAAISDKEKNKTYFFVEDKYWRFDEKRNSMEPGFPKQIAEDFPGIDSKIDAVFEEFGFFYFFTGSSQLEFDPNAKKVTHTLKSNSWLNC
72 kDa type IV collagenase, sequence (P08253 whole entry, the tested form may be a part): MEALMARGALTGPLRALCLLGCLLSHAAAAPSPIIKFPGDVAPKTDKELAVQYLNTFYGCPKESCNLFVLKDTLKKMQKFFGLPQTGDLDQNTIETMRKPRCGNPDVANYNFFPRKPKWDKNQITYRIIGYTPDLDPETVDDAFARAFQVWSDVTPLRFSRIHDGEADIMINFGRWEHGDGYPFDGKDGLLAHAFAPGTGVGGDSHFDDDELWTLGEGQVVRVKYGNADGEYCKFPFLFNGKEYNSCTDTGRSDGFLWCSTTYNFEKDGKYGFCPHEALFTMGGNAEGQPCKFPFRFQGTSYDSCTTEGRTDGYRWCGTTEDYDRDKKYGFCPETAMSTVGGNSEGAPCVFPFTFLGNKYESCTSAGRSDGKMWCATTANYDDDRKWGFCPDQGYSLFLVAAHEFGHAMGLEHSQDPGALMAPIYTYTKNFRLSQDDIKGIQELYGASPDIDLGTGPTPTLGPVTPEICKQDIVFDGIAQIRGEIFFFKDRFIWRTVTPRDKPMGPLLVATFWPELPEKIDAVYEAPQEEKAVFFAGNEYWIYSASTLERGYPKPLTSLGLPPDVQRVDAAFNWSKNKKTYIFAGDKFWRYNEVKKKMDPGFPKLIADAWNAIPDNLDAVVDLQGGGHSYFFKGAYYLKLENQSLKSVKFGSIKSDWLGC

SMILES | inhibition [1] [%] | inhibition [2] [%] | Activity [3] | Activity [4] | inhibition [5] [%] | inhibition [6] [%] | pKi [7] | inhibition [8] | inhibition [9] | pKi [10] | inhibition [11] [%] | also measured
NCc1ccc(Oc2ccc(S(=O)(=O)C[C@@H]3CS3)cc2)cc1 | 25 | 15 | inactive | Active | 5 | 24 | 7.28 | Active | Active | 7.43 | 22 | –
O=S(=O)(CC1CS1)c1ccc(Oc2ccc(O)cc2)cc1 (stereo not drawn) | – | – | – | – | – | – | – | – | – | – | – | A0.5 [12]: Nottraceable
NCc1ccc(Oc2ccc(S(=O)(=O)CC3CS3)cc2)cc1 (racemic) | 31 | 1 | inactive | Active | 14 | 4 | – | Active | Active | – | 23 | –
Cl.NCc1ccc(Oc2ccc(S(=O)(=O)C[C@H]3CS3)cc2)cc1 | 41 | 20 | Active | Active | 13 | 22 | 6.92 | inactive | Active | 6.90 | 37 | AUC [13]: 21.7 nM·h; Activity [14]: Active; bioavailability [15]: 3.7%; Activity [16]: Active; Activity [17]: Active; Activity [18]: Non-Toxic; AUC [19]: 583 nM·h; Activity [20]: Active; AUC [21]: 492 µg/mg/day; Activity [22]: Active; Activity [23]: Active
